Like-named read-outs stand apart in the source and are kept apart here.
Legend:
[1] = molecular target: T1, homomeric human CNGA3 channels (Homo sapiens, UniProt Q16281); format: biochemical; details: for IMAX cAMP (Hill fit): normalized to maximum cGMP current; for EC50: read-out: K1/2 cGMP (Hill fit); for gating effect (increase in cGMP apparent affinity) compared with MMP9: within 40 min of exposure, MMP2 10 nM, trypsin 10 nM, collagenase 100 nM
T1 sequence (Q16281 1-694): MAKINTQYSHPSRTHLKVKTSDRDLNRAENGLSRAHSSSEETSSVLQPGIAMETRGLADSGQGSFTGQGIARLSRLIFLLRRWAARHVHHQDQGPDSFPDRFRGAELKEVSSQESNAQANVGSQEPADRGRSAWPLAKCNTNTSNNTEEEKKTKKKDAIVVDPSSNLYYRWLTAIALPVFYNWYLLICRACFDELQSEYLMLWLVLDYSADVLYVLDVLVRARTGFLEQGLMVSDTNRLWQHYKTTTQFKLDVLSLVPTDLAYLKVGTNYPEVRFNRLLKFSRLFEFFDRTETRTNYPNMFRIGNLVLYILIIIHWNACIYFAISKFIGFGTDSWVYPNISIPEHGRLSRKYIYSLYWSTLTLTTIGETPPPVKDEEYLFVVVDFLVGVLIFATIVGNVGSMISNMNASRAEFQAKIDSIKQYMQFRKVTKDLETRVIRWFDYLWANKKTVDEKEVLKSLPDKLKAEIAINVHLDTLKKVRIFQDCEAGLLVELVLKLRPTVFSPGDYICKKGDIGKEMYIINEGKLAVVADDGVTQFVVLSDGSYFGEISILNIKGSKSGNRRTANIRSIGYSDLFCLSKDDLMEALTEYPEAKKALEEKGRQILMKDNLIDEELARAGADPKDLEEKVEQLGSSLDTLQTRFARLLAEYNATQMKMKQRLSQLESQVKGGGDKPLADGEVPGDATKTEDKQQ

homomeric CNGA1 channels = molecular target: T2, homomeric CNGA1 channels (Bos taurus, UniProt Q00194); test: Inside-out patch-clamp of oocyte patches expressing rod homomeric CNGA1 channels; format: biochemical, bovine
T2 sequence (Q00194 1-690): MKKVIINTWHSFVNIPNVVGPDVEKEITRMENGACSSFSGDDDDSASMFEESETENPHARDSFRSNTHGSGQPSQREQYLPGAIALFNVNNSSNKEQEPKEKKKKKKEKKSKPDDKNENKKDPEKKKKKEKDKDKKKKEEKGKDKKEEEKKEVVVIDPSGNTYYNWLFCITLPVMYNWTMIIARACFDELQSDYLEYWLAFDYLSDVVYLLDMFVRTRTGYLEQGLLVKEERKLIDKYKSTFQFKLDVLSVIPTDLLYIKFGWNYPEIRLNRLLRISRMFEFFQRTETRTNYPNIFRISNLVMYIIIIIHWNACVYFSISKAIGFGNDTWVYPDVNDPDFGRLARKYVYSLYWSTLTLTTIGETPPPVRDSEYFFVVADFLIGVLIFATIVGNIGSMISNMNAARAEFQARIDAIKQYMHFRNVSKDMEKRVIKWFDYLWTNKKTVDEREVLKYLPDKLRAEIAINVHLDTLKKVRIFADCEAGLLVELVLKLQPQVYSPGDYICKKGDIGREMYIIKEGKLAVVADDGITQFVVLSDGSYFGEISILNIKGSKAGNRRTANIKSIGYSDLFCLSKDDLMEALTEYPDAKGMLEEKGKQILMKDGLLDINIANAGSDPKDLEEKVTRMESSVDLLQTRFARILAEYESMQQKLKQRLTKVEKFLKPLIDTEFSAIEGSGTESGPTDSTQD

[2] = molecular target: native rod photoreceptor CNG channels; test: Inside-out patches excised from Xenopus rod outer segments; format: biochemical, Xenopus laevis
Outline: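 Retinas dissected from Xenopus laevis into frog Ringer's (pH 7.6), and rod outer segments freed by gentle agitation. Inside-out patches (pipettes 3–6 MΩ) at 20–23°C, with 130 mM NaCl, 0.2 mM EDTA, 3 mM HEPES (pH 7.2) solutions.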

[3] = molecular target: heteromeric CNGA1 + CNGB1 channels (UniProt Q00194+Q14028); format: biochemical, bovine CNGA1, human CNGB1; details: for EC50: read-out: K1/2 cGMP (Hill fit)
[4] = molecular target: T3, heteromeric CNGA3 + CNGB3 channels (Homo sapiens, UniProt Q16281+Q9NQW8); format: biochemical
T3 sequence (Q16281 1-694): T1 sequence (Q16281 1-694)
T3 sequence (Q9NQW8 1-809): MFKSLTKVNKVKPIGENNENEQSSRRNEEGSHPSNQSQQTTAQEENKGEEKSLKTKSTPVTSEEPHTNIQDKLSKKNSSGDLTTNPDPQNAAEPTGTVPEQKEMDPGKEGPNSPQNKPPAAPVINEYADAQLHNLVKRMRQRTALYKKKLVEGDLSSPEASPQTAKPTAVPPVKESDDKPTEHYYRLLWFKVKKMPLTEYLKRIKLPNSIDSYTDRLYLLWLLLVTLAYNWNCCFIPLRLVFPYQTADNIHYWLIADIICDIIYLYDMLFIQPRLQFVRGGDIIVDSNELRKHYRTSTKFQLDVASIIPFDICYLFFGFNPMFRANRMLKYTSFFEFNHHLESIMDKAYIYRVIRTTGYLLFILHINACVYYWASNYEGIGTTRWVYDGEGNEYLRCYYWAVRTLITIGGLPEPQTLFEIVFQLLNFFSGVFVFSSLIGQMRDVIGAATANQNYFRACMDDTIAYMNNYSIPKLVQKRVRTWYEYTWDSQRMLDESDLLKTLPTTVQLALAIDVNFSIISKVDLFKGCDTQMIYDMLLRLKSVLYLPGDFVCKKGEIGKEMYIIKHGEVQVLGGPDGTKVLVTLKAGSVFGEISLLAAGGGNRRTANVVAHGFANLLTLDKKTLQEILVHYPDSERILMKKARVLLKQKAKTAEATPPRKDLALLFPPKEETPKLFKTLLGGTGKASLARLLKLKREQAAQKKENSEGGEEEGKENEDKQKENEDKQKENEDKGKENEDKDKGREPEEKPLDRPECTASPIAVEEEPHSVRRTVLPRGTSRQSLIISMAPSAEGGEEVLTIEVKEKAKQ

[5] = representative control patch, t0 (Fig 1F)
[6] = representative control patch, t80 (Fig 1F)
[7] = representative control patch, t40 (Fig 4B)
[8] = representative control patch, t60 (Fig 1B)
[9] = representative control patch, t0 (Fig 9C)
[10] = representative control patch, t40 (Fig 9C)

Sequence of heteromeric CNGA1 + CNGB1 channels (Q14028 whole entry, one chain of several): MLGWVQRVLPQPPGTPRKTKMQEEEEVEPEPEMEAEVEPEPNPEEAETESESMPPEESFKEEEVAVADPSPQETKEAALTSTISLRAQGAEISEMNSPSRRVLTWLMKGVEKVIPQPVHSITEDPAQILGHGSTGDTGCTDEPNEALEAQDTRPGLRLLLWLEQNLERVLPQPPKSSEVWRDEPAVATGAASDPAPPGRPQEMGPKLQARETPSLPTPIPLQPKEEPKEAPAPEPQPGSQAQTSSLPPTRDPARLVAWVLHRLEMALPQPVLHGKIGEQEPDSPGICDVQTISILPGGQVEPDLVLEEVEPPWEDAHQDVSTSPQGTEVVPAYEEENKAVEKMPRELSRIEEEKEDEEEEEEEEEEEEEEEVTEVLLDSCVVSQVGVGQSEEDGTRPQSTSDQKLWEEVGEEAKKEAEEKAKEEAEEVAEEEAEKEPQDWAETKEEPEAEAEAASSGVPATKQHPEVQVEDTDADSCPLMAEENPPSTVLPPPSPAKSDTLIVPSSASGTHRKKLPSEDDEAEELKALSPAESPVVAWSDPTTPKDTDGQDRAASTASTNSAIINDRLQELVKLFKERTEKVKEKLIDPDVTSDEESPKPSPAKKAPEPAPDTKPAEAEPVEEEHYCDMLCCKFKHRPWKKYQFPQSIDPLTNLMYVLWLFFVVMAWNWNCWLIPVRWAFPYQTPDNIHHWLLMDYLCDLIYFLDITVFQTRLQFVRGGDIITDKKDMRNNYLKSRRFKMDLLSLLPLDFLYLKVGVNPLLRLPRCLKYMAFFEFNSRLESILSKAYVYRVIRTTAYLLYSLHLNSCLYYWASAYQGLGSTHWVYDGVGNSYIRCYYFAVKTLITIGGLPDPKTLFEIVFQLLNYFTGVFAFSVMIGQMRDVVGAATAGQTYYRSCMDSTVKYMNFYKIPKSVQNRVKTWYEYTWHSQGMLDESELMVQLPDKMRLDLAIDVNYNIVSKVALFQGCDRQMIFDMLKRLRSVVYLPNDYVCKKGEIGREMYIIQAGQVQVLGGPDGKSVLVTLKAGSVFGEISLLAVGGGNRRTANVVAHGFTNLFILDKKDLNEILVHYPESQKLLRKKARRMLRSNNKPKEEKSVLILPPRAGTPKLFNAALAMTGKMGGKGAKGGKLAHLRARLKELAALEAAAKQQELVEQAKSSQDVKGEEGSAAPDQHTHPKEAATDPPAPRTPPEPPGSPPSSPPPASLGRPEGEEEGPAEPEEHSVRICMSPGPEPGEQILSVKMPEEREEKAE

Nc1ncnc2c1ncn2[C@@H]1O[C@@H]2COP(=O)(O)O[C@H]2[C@H]1O [cAMP, cyclic adenosine monophosphate]
efficacy of cAMP, IcAMP/IMAX ([1]; control patches, 60 min, n = 6): 0.15 ± 0.05
nH cAMP (Hill fit) [1, 5]: 1.1
IMAX cAMP (Hill fit) [1, 5]: 0.29
nH cAMP (Hill fit) [1, 6]: 1.0
IMAX cAMP (Hill fit) [1, 6]: 0.14

Nc1nc2c(ncn2[C@@H]2O[C@@H]3COP(=O)(O)O[C@H]3[C@H]2O)c(=O)[nH]1 [cGMP, cyclic guanosine monophosphate]
equilibrium constant for the allosteric transition (L) ([1]; A3 control, cGMP, 80 min post excision, allosteric model fit (Fig 10A)): 180
Hill slope nH, cGMP ([1]; control patches, 60 min, n = 6): 2.2 ± 0.2
EC50 [1, 7]: 8 µM
EC50 [1, 8]: 10.3 µM
nH cGMP (Hill fit) ([1]; representative control patch, t0 (Fig 1B)): 2.9
IMAX cGMP (Hill fit) ([1]; representative control patch, t0 (Fig 1B), normalized to maximum t0 cGMP current): 1.0
nH cGMP (Hill fit) [1, 7]: 2.3
nH cGMP (Hill fit) [1, 8]: 2.1
equilibrium constant for the allosteric transition (L) (homomeric CNGA1 channels; A1 control, cGMP, 40 min post excision (Fig 10B)): 40
nH cGMP (Hill fit) (homomeric CNGA1 channels; representative control patch, t0 (Fig 9A)): 2.2
IMAX cGMP (Hill fit) (homomeric CNGA1 channels; representative control patch, t0 (Fig 9A), normalized to maximum t0 cGMP current): 1.0
nH cGMP (Hill fit) (homomeric CNGA1 channels; representative control patch, t40 (Fig 9A)): 2.2
EC50 ([2]; read-out: K1/2 cGMP (Hill fit), representative control patch, t0 (Fig 11A)): 19.3 µM
EC50 ([2]; read-out: K1/2 cGMP (Hill fit), representative control patch, t25 (Fig 11A)): 28.1 µM
EC50 ([2]; read-out: initial K1/2 cGMP, native CNG channels, initial value): 23.5 ± 2.1 µM
nH cGMP (Hill fit) ([2]; representative control patch, t0 (Fig 11A)): 2.6
nH cGMP (Hill fit) ([2]; representative control patch, t25 (Fig 11A)): 2.6
equilibrium constant for the allosteric transition (L) ([3]; A1+B1 control, cGMP, 40 min post excision (Fig 10B)): 20
EC50 [3, 9]: 59.4 µM
EC50 [3, 10]: 55.6 µM
nH cGMP (Hill fit) [3, 9]: 2.3
IMAX cGMP (Hill fit) ([3]; representative control patch, t0 (Fig 9C), normalized to maximum t0 cGMP current): 1.0
nH cGMP (Hill fit) [3, 10]: 2.4
2 μM cGMP current, I2μM/IMAX ([4]; control, 80 min, n = 4-6): 0.03 ± 0.006
EC50 ([4]; read-out: K1/2,GMP, time-matched control, 80 min, n = 4-6): 16.4 µM
EC50 ([4]; read-out: K1/2 cGMP (Hill fit), representative control patch, t0 (Fig 8A)): 15.7 µM
EC50 ([4]; read-out: K1/2 cGMP (Hill fit), representative control patch, t80 (Fig 8A)): 16.5 µM
nH cGMP (Hill fit) ([4]; representative control patch, t0 (Fig 8A)): 2.1
IMAX cGMP (Hill fit) ([4]; representative control patch, t0 (Fig 8A), normalized to maximum t0 cGMP current): 1.0
nH cGMP (Hill fit) ([4]; representative control patch, t80 (Fig 8A)): 1.9

CCCCNc1ccc(C(=O)OCCN(C)C)cc1 [tetracaine]
effect on the increased persistent current after MMP9 ([4]; data not shown): inhibited

collagenase
gating effect (increase in cGMP apparent affinity) compared with MMP9 [1]: failed to produce similar gating effects

B1: MMP2: active human recombinant MMP2 (Calbiochem, PF023), closely related gelatinase/metalloproteinase (protein, UniProt P08253 110-660, looked up)
72 kDa type IV collagenase: YNFFPRKPKWDKNQITYRIIGYTPDLDPETVDDAFARAFQVWSDVTPLRFSRIHDGEADIMINFGRWEHGDGYPFDGKDGLLAHAFAPGTGVGGDSHFDDDELWTLGEGQVVRVKYGNADGEYCKFPFLFNGKEYNSCTDTGRSDGFLWCSTTYNFEKDGKYGFCPHEALFTMGGNAEGQPCKFPFRFQGTSYDSCTTEGRTDGYRWCGTTEDYDRDKKYGFCPETAMSTVGGNSEGAPCVFPFTFLGNKYESCTSAGRSDGKMWCATTANYDDDRKWGFCPDQGYSLFLVAAHEFGHAMGLEHSQDPGALMAPIYTYTKNFRLSQDDIKGIQELYGASPDIDLGTGPTPTLGPVTPEICKQDIVFDGIAQIRGEIFFFKDRFIWRTVTPRDKPMGPLLVATFWPELPEKIDAVYEAPQEEKAVFFAGNEYWIYSASTLERGYPKPLTSLGLPPDVQRVDAAFNWSKNKKTYIFAGDKFWRYNEVKKKMDPGFPKLIADAWNAIPDNLDAVVDLQGGGHSYFFKGAYYLKLENQSLKSVKFGSIKSDWLGC
gating effect (increase in cGMP apparent affinity) compared with MMP9 [1]: indistinguishable from the effect produced by MMP9

B2: trypsin: extracellular serine protease, Trypsin-EDTA (Gibco, 25200) (protein, UniProt P00761 9-231, looked up)
Trypsin: IVGGYTCAANSIPYQVSLNSGSHFCGGSLINSQWVVSAAHCYKSRIQVRLGEHNIDVLEGNEQFINAAKIITHPNFNGNTLDNDIMLIKLSSPATLNSRVATVSLPRSCAAAGTECLISGWGNTKSSGSSYPSLLQCLKAPVLSDSSCKSSYPGQITGNMICVGFLEGGKDSCQGDSGGPVVCNGQLQGIVSWGYGCAQKNKPGVYTKVCNYVNWIQQTIAAN
modifications: EDTA
gating effect (increase in cGMP apparent affinity) compared with MMP9 [1]: failed to produce similar gating effects

From article PMC3431585 (Channels, 2012)
